According to ChEMBL document CHEMBL3098124, “Design, synthesis and anti-Alzheimer properties of dimethylaminomethyl-substituted curcumin derivatives” (Bioorg Med Chem Lett, 2014):

Key:
[1] = Aqueous solubility of the compound; type: physicochemical
[2] = tested on: Radical scavenging activity; experiment: Antioxidant activity assessed as DPPH free radical scavenging activity after 4 hrs; type: functional
How it was run: (§1)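 In vitro scavenging of DPPH or galvinoxyl radicals by a literature method. IC50 reported in µM as mean ± S.E.M.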

[3] = Antioxidant activity assessed as galvinoxyl free radical scavenging activity after 19 hrs; type: functional; how it was run: as §1
[4] = n-octanol-water partition coefficient, log P of the compound by HPLC analysis; type: physicochemical
How it was run: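 Experimental logP determined in an octanol–water system for two representative compounds. All other values were calculated in silico.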

[5] = biological target: Amyloid-beta precursor protein (Homo sapiens) (UniProt P05067); experiment: Inhibition of amyloid beta-42 self-aggregation (unknown origin) at 100 uM after 1 hr by ThT fluorescence assay relative to control
Sequence of Amyloid-beta precursor protein (Homo sapiens) (P05067 whole entry): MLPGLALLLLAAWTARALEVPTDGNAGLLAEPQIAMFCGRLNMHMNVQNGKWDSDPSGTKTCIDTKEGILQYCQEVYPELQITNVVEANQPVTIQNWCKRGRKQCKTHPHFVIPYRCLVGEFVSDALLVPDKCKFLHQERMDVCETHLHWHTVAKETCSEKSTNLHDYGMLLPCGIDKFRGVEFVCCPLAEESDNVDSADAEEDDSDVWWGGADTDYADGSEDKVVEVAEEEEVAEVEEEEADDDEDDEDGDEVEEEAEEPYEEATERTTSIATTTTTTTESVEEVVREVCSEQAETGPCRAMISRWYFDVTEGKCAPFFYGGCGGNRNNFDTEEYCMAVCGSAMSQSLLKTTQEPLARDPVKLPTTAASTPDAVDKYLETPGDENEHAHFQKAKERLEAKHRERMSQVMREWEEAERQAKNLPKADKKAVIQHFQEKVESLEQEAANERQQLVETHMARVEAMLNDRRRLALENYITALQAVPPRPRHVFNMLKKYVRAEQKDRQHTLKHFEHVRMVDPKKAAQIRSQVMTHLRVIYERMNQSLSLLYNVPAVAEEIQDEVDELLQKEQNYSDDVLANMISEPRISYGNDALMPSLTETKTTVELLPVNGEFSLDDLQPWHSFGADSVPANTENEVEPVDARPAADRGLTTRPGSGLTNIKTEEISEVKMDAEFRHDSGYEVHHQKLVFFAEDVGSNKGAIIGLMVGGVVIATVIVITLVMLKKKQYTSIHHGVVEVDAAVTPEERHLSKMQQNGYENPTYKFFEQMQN
How it was run: (§2)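 Aβ42 self-aggregation read by Thioflavin T fluorescence. Test concentrations were 5, 50 and 100 µM. Each result is the mean of 3 measurements ± SEM. Statistics by one-way ANOVA with Tukey's multiple comparison test against Aβ alone.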

[6] = biological target: Amyloid-beta precursor protein (Homo sapiens) (UniProt P05067); experiment: Inhibition of amyloid beta-42 self-aggregation (unknown origin) at 50 uM after 1 hr by ThT fluorescence assay relative to control; how it was run: as §2
[7] = biological target: Amyloid-beta precursor protein (Homo sapiens) (UniProt P05067); experiment: Inhibition of amyloid beta-42 self-aggregation (unknown origin) after 1 hr by ThT fluorescence assay; how it was run: as §2
[8] = Chemical stability of the compound in PBS at pH 7.4 at […] measured up to 120 mins by absorption spectroscopic analysis in absence of 0.1% FBS; type: physicochemical; conditions: buffer, pH 7.4, 2 h
How it was run: (§3)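 Visible absorption at 410 nm tracked over time in phosphate-buffered solution, pH 7.4, under daylight. FBS was 0.1% for line 5 and absent for line 4. Stability expressed as A/A0, with A0 the absorbance at 0 min.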

[9] = Chemical stability of the compound in PBS at pH 7.4 at […] measured up to 120 mins by absorption spectroscopic analysis in presence of 0.1% FBS; type: physicochemical; conditions: buffer, pH 7.4, 2 h; how it was run: as §3

Structure (SMILES)	IC50 [2]	IC50 [3]	other results
CN(C)Cc1cc(/C=C/C(=O)/C=C(O)/C=C/c2ccc(O)c(CN(C)C)c2)ccc1O.Cl.Cl	–	–	solubility [1]: 16700 µg/mL
COc1ccc(/C=C/C(O)=C/C(=O)/C=C/c2ccc(O)c(CN(C)C)c2)cc1	15.1 µM	11.9 µM	–
Cc1ccc(/C=C/C(O)=C/C(=O)/C=C/c2ccc(O)c(CN(C)C)c2)cc1	18.7 µM	22 µM	–
COc1cc(/C=C/C(O)=C/C(=O)/C=C/c2ccc(O)c(CN(C)C)c2)ccc1O	–	–	logP [4]: 3.65
CN(C)Cc1cc(/C=C/C(=O)/C=C(O)/C=C/c2ccc(O)c(CN(C)C)c2)ccc1O [listing 1 of 2 here]	–	–	inhibition [5]: 32%; inhibition [6]: 28%; inhibition [7]: Dose-dependent effect
CN(C)Cc1cc(/C=C/C(=O)/C=C(O)/C=C/c2ccc(F)cc2)ccc1O	24.1 µM	22.3 µM	–
CN(C)Cc1cc(/C=C/C(=O)/C=C(O)/C=C/c2ccc(O)c(CN(C)C)c2)ccc1O [listing 2 of 2 here]	1.6 µM	4.9 µM	logP [4]: 3.48; Stability [8]: Stable; Stability [9]: Stable
COc1cc(/C=C/C(O)=C/C(=O)/C=C/c2ccc(O)c(CN(C)C)c2)ccc1O.Cl	–	–	solubility [1]: 1200 µg/mL
CN(C)Cc1cc(/C=C/C(=O)/C=C(O)/C=C/c2cccc(O)c2)ccc1O	4 µM	6.9 µM	–
CN(C)Cc1cc(/C=C/C(=O)/C=C(O)/C=C/c2ccc(Cl)cc2)ccc1O	11.1 µM	41.1 µM	–
CN(C)Cc1cc(/C=C/C(=O)/C=C(O)/C=C/c2ccc(O)cc2)ccc1O	1.5 µM	7.6 µM	–
COc1ccc(/C=C/C(O)=C/C(=O)/C=C/c2ccc(O)c(CN(C)C)c2)cc1OC	29.9 µM	27.4 µM	–
COc1cc(/C=C/C(=O)CC(=O)/C=C/c2ccc(O)c(OC)c2)ccc1O	–	–	inhibition [5]: 29%; inhibition [6]: 24%; inhibition [7]: Dose-dependent effect
